These results are taken from paper PMC2964879 (Biochemistry, 2010).

SMILES strings stand for the structures. Values after ≈ are worked out from the molar mass of the structure shown.

The subject of one assay is MbtA. The conditions noted are these: cited from earlier work.
Assay [1] deals with T1, BasE (Acinetobacter baumannii, UniProt A0A0D5YGP3). The conditions noted are these: for kcat, fold decrease relative to DHB / specificity constant, fold lower than DHB: relative to DHB; for KM, fold change relative to DHB: relative to DHB (increase in KM).
Another assay has as its system holo-BasF. Briefly: ESI-TOF mass spectrometry of aryl acid loading onto holo-BasF by BasE. To be noted: 50 μM holo-BasF, 200 nM BasE, 250 μM aryl acid, 16 hours. The format is biochemical, A. baumannii AB900. In a few lines:
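His-tagged BasF from A. baumannii AB900, expressed in E. coli, made holo in vitro with Sfp and CoA, then anion-exchange purified. Apo- and holo-BasF in the same buffer were reference samples. Samples were diluted in 50:50 water:acetonitrile with 0.1% formic acid and injected directly for ESI-TOF MS.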

The next assay relates to EntE. The conditions noted are these: cited from earlier work.
The next assay relates to A. baumannii. Briefly: Antibacterial activity. The format is cell-based.
Assay [2] deals with coupling enzymes inorganic pyrophosphatase and purine nucleoside phosphorylase. Briefly: Counter-test on the coupling enzymes of the continuous assay. The conditions noted are these: 200 μM; data not shown. The format is biochemical.
The target of assay [3] is T1, BasE. In words: Kinetic inhibition experiments with the continuous coupled assay. The assay is classed as biochemical, A. baumannii ATCC17978.
Assay [4] has as its target T1, BasE. Briefly: Fluorescence polarization displacement assay, BasE-AB900. The assay is classed as binding, A. baumannii AB900. To be noted: read-out: KD (FP) of the fluorescent probe. In general terms: Polarisation of emitted light reports the rotation of a fluorescent probe.
For assay [5], the target named is T1, BasE. Briefly: Fluorescence polarization displacement assay, BasE-ATCC. The conditions noted are these: read-out: KD (FP) of the fluorescent probe. The assay is classed as binding, A. baumannii ATCC17978.
In assay [6] the test system is BasE. To be noted: ATP-PPi exchange, saturating ATP; cited from earlier work.
The target in assay [7] is BasE. The conditions noted are these: read-out: dissociation constant Kia; nonvaried substrate in eq 2; cited from earlier work.

As to `Nc1nc(-c2ccccc2)nc2c1ncn2[C@@H]1O[C@H](COS(=O)(=O)NC(=O)c2ccccc2O)[C@@H](O)[C@H]1O` [5′-O-[N-(2-hydroxybenzoyl)sulfamoyl]-2-phenyladenosine], the binding constant entry in the assay on MbtA was “subnanomolar”.
In the case of `Nc1ncnc2c1ncn2[C@@H]1O[C@H](COP(=O)(O)OP(=O)(O)OP(=O)(O)O)[C@@H](O)[C@H]1O` [ATP], the turnover number (kcat) (usually the maximal rate divided by the concentration of active sites) at BasE [1] (substrate of BasE, coupled assay, 25 °C, pH 8.0) is 2.8 ± 0.2 s⁻¹. Further, on BasE [1] (substrate of BasE, coupled assay, 25 °C, pH 8.0, nonvaried substrates saturating), the Km (as a rule, the substrate concentration at which the rate is half of its maximum) was 300 ± 71 µM.
Consider `O=C(O)c1ccccc1` [BA, benzoic acid], for which, at BasE [1], the “kcat, fold decrease relative to DHB” value is listed as approximately 10 fold; the “specificity constant, fold lower than DHB” value was “three orders of magnitude”; the “KM, fold change relative to DHB” value was approximately 100 fold. The loading result in the assay with holo-BasF is given as “partial”.
Take `O=C(O)c1cccc(O)c1` [Compound 3-HBA, 3-hydroxy benzoic acid]: the “specificity constant, fold lower than DHB” value at BasE [1] was determined as 60 fold. Moreover, the loading entry in the assay on holo-BasF is recorded as “partial”.
As to `Nc1ncnc2c1ncn2[C@@H]1O[C@H](COS(=O)(=O)NC(=O)c2cccc(O)c2O)[C@@H](O)[C@H]1O` [Compound 5, 5′-O-[N-(2,3-dihydroxybenzoyl)sulfamoyl]adenosine], the “inhibition of EntE (inhibition and dissociation constants, in words)” value in the assay on EntE is “slow tight-binding picomolar inhibitors”. Also, the “antibacterial activity against A. baumannii” value in the assay with A. baumannii (unpublished results, D. Wilson and C. Aldrich) was “do not possess any antibacterial activity”.
Take `CCCCCCCCCCCCc1cn(-c2nc(N)c3ncn([C@@H]4O[C@H](COS(=O)(=O)NC(=O)c5ccccc5O)[C@@H](O)[C@H]4O)c3n2)nn1` [Compound 7, 2-(4-n-dodecyl-1,2,3-triazol-1-yl)-5′-O-[N-(2-hydroxybenzoyl)sulfamoyl]adenosine]: in the assay on A. baumannii (Acinetobacter baumannii), the minimal inhibitory concentration (MIC) – broadly, the lowest concentration that inhibits growth of the organism – was approximately 15 µM (≈ 10.5 µg/mL). In addition, the antibacterial activity result with A. baumannii (iron replete conditions) is “inactive”.
Take `O=C(O)c1cc(-c2ccccc2)nc2c1cnn2Cc1ccncc1` [Compound 8, 6-phenyl-1-(pyridin-4-ylmethyl)-1H-pyrazolo[3,4-b]pyridine-4-carboxylic acid]: in assay [2], the “inhibition of the coupling enzymes” value was “did not inhibit”. Further, at BasE [3], the “modality of inhibition with respect to DHB and ATP” value is on record as “competitive inhibition with respect to both substrates”. In addition, the slow binding inhibition entry at BasE [3] (10 min pre-incubation at 25 °C, data not shown) was “did not exhibit slow binding inhibition”.
Take `Nc1ncnc2c1ncn2[C@@H]1O[C@H](COS(=O)(=O)NC(=O)c2ccccc2O)[C@@H](O)[C@H]1OCCOCCOCCNC(=O)c1ccc2c(c1)C(=O)OC21c2ccc(O)cc2Oc2cc(O)ccc21` [Compound 9, 2′-O-{2-[2-(2-{[(fluorescein-5-yl)carbonyl]amino}ethoxy)ethoxy]ethoxy}-5′-O-[N-(2-hydroxybenzoyl)sulfamoyl]adenosine]: the figures for the Kd on BasE [4] and at BasE [5] were 144 ± 9 nM and 84 ± 6 nM, respectively.
As to `O=C(O)c1cccc(O)c1O` [DHB, 2,3-dihydroxybenzoic acid], in the assay with BasE [6], the Km is 1.5 µM and the turnover number (kcat) was 3.5 s⁻¹. In the assay on holo-BasF, the loading result was “full”. The Kd on BasE [7] was 2630 nM.
Turning to `O=C(O)c1ccccc1O` [SAL, 2-hydroxybenzoic acid], at BasE [1], the “kcat, fold decrease relative to DHB” value is listed as approximately 3 fold; the “specificity constant, fold lower than DHB” value is “approximately 6 fold”; the “KM, fold change relative to DHB” value is given as “approximately 2 fold”. Moreover, in the assay on holo-BasF, the loading result was “partial”.
